Experiments:
Rattus norvegicus [1] = experiment: Compound was evaluated for the type-I hypersensitivity in rat POA model after intravenous administration.; assay type: functional; conditions: read-out: ID50 (the source's name)
Summary of the method: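 Modified Iso method. Rats of 150–200 g were sensitized with three conjunctival injections per eye (bulbar, palpebral, lower) of 50 μL of 1:4-diluted rat IgE anti-ovalbumin antiserum. 24 h later, drug was given IV just before IV challenge with ovalbumin (25 mg/kg) plus Evans blue (12.5 mg/kg in saline). Eyelids and eyeballs were taken at 30 min, extracted in acetone/0.5% sodium sulfate, and read at 620 nm. Result expressed as ID50 (mg/kg).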

[2] = Compound was evaluated for pyranenamine lipophilicity; assay type: physicochemical; conditions: octanol/water
Rattus norvegicus [3] = experiment: Compound was evaluated for the type-I hypersensitivity in rat POA model at a concentration of 3% administered topically.; assay type: functional
Summary of the method: (§1)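 Modified Iso passive ocular anaphylaxis in 150–200 g rats. Each eye was sensitized by three conjunctival injections of 50 μL of 1:4-diluted rat IgE anti-ovalbumin antiserum. At 24 h, 10 μL of drug solution was instilled topically 15 min before, just prior to, and 15 min after IV ovalbumin (25 mg/kg) with Evans blue (12.5 mg/kg). At 30 min, eye tissue dye was extracted in acetone/0.5% Na2SO4 and read at 620 nm. Result expressed as % inhibition.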

Rattus norvegicus [4] = experiment: Compound was evaluated for the type-I hypersensitivity in rat POA model at a concentration of 5% administered topically.; assay type: functional; summary of the method: as §1
Rattus norvegicus [5] = experiment: Compound was evaluated for the type-I hypersensitivity in rat POA model at a concentration of 1% administered topically.; assay type: functional; summary of the method: as §1
Rattus norvegicus [6] = experiment: Compound was evaluated for the type-I hypersensitivity in rat POA model at a concentration of 10% administered topically.; assay type: functional; summary of the method: as §1
Rattus norvegicus [7] = experiment: Compound was evaluated for the type-I hypersensitivity in rat POA model at a concentration of 4% administered topically.; assay type: functional
Summary of the method: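 Modified Iso method. Rats (150–200 g) sensitized with three 50 µL injections per eye (bulbar conjunctiva, palpebral, lower conjunctiva) of 1:4-diluted rat IgE anti-ovalbumin antisera. After 24 h, iv challenge with ovalbumin 25 mg/kg plus Evans blue 12.5 mg/kg. Drug (10 µL) instilled 15 min before, just before and 15 min after challenge. Killed at 30 min; eyelids and eyeballs extracted in acetone/0.5% sodium sulfate; read at 620 nm; % inhibition.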

| logP [2] | Structure (SMILES) | ED50 (Rattus norvegicus [1]) [mg/kg] | Inhibition (Rattus norvegicus [3]) [%] | Inhibition (Rattus norvegicus [4]) [%] | Inhibition (Rattus norvegicus [5]) [%] | Inhibition (Rattus norvegicus [6]) [%] | Inhibition (Rattus norvegicus [7]) [%] |
| --- | --- | --- | --- | --- | --- | --- | --- |
| -2.44 | CC(=O)C1=C(O)C(=C(C)Nc2cc(NC(=O)[C@H](O)CO)cc(NC(=O)[C@H](O)CO)c2)C(=O)OC1=O | 300 | – | – | – | – | – |
| -2.43 | CC(=O)c1c(O)c(/C(C)=N/c2cc(NC(=O)C(CO)CO)cc(NC(=O)C(CO)CO)c2)c(O)oc1=O | 30 | 31 | 41 | 12 | – | – |
| -2.44 | CC(=O)c1c(O)c(/C(C)=N/c2cc(NC(=O)C(O)CO)cc(NC(=O)C(O)CO)c2)c(O)oc1=O (stereo not given) | 60 | 25 | – | 16 | – | – |
| -0.32 | CC(=O)c1c(O)c(/C(C)=N/c2cc(NC(=O)CO)cc(NC(=O)CO)c2)c(O)oc1=O | 30 | 15 | – | – | – | – |
| -2.44 | CC(=O)C1=C(O)C(=C(C)Nc2cc(NC(=O)[C@@H](O)CO)cc(NC(=O)[C@@H](O)CO)c2)C(=O)OC1=O | 30 | 40 | 63 | – | 79 | – |
| – | O=C([O-])c1cc(=O)c2c(OCC(O)COc3cccc4oc(C(=O)[O-])cc(=O)c34)cccc2o1.[Na+].[Na+] [CROMOLYN SODIUM] | – | – | – | – | – | 0 |

— ChEMBL document CHEMBL1125909, “Synthesis of chiral and achiral pyranenamine derivatives. Potent agents with topical ocular antiallergic activity” (J Med Chem, 1991)
